Measured values reported in ChEMBL document CHEMBL1158554, “3,5-Diaryl-1H-pyrazole as a molecular scaffold for the synthesis of apoptosis-inducing agents” (2010).
Activity calls are given as the source filed them. No cut-off for these calls is given here.

Experiments:
[1] = tested on: OVCAR; assay: Growth inhibition of human OVCAR cells after 48 hrs by MTT assay; assay type: functional
Outline: (§1)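 Cells seeded 3000/well (OVCA, SW620, H460) or 5000/well (AGS), grown 24 h, then exposed to serial dilutions (DMSO stock) for 48 h at 37 °C, 5% CO2. MTT (2 mg/ml in PBS) added for 2 h; formazan dissolved in DMSO and read at 570 nm. Inhibition = (1 − At/Ac)×100 vs vehicle; GI50 interpolated from dose–response curves; four to six separate experiments, mean ± SEM.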

[2] = tested on: SW-620; assay: Growth inhibition of human SW620 cells after 48 hrs by MTT assay; assay type: functional; settings: SW-620, 48 h; outline: as §1
[3] = tested on: NCI-H460; assay: Growth inhibition of human H460 cells after 48 hrs by MTT assay; assay type: functional; settings: NCI-H460, 48 h; outline: as §1
[4] = tested on: AGS; assay: Growth inhibition of human AGS cells after 48 hrs by MTT assay; assay type: functional; outline: as §1
[5] = tested on: AGS; assay: Growth inhibition of human AGS cells at 40 uM after 48 hrs by MTT assay; assay type: functional, cell-based
Outline: (§2)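 MTT growth inhibition at the top tested concentration of 40 uM, 48 h exposure, cells seeded as for GI50 (3000/well OVCA, SW620, H460; 5000/well AGS).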

[6] = tested on: SW-620; assay: Growth inhibition of human SW620 cells at 40 uM after 48 hrs by MTT assay; assay type: functional, cell-based; outline: as §2
[7] = tested on: NCI-H460; assay: Growth inhibition of human H460 cells at 40 uM after 48 hrs by MTT assay; assay type: functional, cell-based; outline: as §2
[8] = tested on: OVCAR; assay: Growth inhibition of human OVCAR cells at 40 uM after 48 hrs by MTT assay; assay type: functional, cell-based; outline: as §2
[9] = molecular target: RAC-alpha serine/threonine-protein kinase (Homo sapiens) (UniProt P31749); assay: Inhibition of Akt phosphorylation in human OVCAR cells at 1.2 to 5 uM after 16 hrs by Western blot analysis; assay type: cell-based
Outline: (§3)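 OVCA cells treated 16 h (vehicle 1% DMSO), washed in PBS, lysed; 50 ug protein run on 15% SDS-PAGE, transferred to nitrocellulose, blocked overnight at 4 °C in TBST/5% milk. Probed with anti-PARP (1:500), anti-cleaved caspase-3, anti-cleaved caspase-9, anti-phospho-Akt, anti-Akt, anti-beta-actin (1:1000), then secondary IgG 1:10,000 for 1 h at room temperature; ECL detection. Total Akt used as reference for phospho-Akt.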

[10] = tested on: OVCAR; assay: Induction of apoptosis in human OVCAR cells assessed as increase in cleaved caspase-9 level at 1.2 to 5 uM after 16 hrs by Western blot analysis; assay type: functional, cell-based; outline: as §3
[11] = tested on: OVCAR; assay: Induction of apoptosis in human OVCAR cells assessed as PARP cleavage at 1.2 to 5 uM after 16 hrs by Western blot analysis; assay type: functional, cell-based; outline: as §3
[12] = tested on: OVCAR; assay: Cell cycle arrest in human OVCAR cells assessed as accumulation at sub-G1 phase at 1.2 uM after 24 hrs by propidium iodide staining-based FACS analysis; assay type: functional
Outline: (§4)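 OVCA cells given 0.5% DMSO or compound for 24 h, harvested, PBS-rinsed, fixed in 80% ethanol and held at −20 °C until analysis. Propidium iodide DNA staining and flow cytometry; apoptotic nuclei scored as the subdiploid (sub-G1) peak, given as percent of the whole population. Untreated cells served as blank.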

[13] = tested on: OVCAR; assay: Cell cycle arrest in human OVCAR cells assessed as accumulation at sub-G1 phase at 5 uM after 24 hrs by propidium iodide staining-based FACS analysis; assay type: functional; outline: as §4
[14] = tested on: OVCAR; assay: Induction of apoptosis in human OVCAR cells assessed as increase in cleaved caspase-3 level at 1.2 to 5 uM after 16 hrs by Western blot analysis; assay type: functional, cell-based; outline: as §3
[15] = tested on: OVCAR; assay: Cell cycle arrest in human OVCAR cells assessed as accumulation at sub-G1 phase at 2.5 uM after 24 hrs by propidium iodide staining-based FACS analysis; assay type: functional; outline: as §4

Sequence of RAC-alpha serine/threonine-protein kinase (Homo sapiens) (P31749 whole entry): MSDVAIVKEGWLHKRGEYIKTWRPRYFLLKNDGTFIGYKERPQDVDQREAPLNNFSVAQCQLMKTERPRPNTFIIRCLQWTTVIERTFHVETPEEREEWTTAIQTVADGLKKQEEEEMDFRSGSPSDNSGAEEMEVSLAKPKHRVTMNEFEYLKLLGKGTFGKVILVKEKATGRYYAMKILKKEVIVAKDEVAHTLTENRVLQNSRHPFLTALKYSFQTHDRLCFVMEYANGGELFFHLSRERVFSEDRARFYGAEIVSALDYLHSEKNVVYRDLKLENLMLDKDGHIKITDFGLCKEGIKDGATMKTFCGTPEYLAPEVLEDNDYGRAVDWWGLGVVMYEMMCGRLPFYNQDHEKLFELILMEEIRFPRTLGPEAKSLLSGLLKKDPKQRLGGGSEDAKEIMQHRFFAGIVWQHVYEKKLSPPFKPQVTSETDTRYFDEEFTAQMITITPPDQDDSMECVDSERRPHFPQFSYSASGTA

| Compound | GI50 [1] | GI50 [2] | GI50 [3] | GI50 [4] | growth inhibition (GI) [5] | growth inhibition (GI) [6] | growth inhibition (GI) [7] | other results |
| --- | --- | --- | --- | --- | --- | --- | --- | --- |
| Nc1ccc(-c2cc(-c3ccc(C(F)(F)F)cc3)n[nH]2)cc1 | 18.6 µM | – | 21.5 µM | – | inactive | inactive | – | – |
| O=[N+]([O-])c1cccc(-c2cc(-c3ccccc3)n[nH]2)c1 | 5.8 µM | – | 6.1 µM | 11.4 µM | – | inactive | – | – |
| COc1ccc(-c2cc(-c3ccc(N)cc3)[nH]n2)cc1 | – | – | – | – | inactive | inactive | inactive | growth inhibition (GI) [8]: inactive |
| COc1ccc(-c2cc(-c3ccc(N)cc3)[nH]n2)cc1OC | – | – | – | – | inactive | inactive | inactive | growth inhibition (GI) [8]: inactive |
| COc1ccccc1-c1cc(-c2ccccc2-c2ccccc2)n[nH]1 | 14.2 µM | – | 9.1 µM | – | inactive | inactive | – | – |
| O=[N+]([O-])c1ccc(-c2cc(-c3ccccc3)n[nH]2)cc1 | 7.2 µM | – | 10.2 µM | – | inactive | inactive | – | – |
| O=[N+]([O-])c1ccc(-c2cc(-c3ccc(C(F)(F)F)cc3)n[nH]2)cc1 | – | – | – | – | inactive | – | inactive | growth inhibition (GI) [8]: inactive |
| COc1cccc(-c2cc(-c3ccccc3-c3ccccc3)n[nH]2)c1 | 5.8 µM | – | 8.7 µM | 7.5 µM | – | inactive | – | – |
| O=[N+]([O-])c1ccc(-c2cc(-c3ccc(Br)cc3)n[nH]2)cc1 | 17.5 µM | 28.6 µM | – | 14.6 µM | – | – | inactive | – |
| O=[N+]([O-])c1ccc(-c2cc(-c3ccc4c(c3)OCO4)n[nH]2)cc1 | 10.8 µM | 23.5 µM | 8.9 µM | 13.1 µM | – | – | – | – |
| COc1ccc(-c2cc(-c3ccc(C(F)(F)F)cc3)n[nH]2)cc1 | 22.8 µM | 11.2 µM | – | 14.8 µM | – | – | inactive | – |
| CN(C)c1ccc(-c2cc(-c3ccc(C(F)(F)F)cc3)n[nH]2)cc1 | – | – | – | – | inactive | inactive | inactive | – |
| COc1cccc(-c2cc(-c3ccc(N)cc3)[nH]n2)c1 | – | – | – | – | inactive | inactive | inactive | growth inhibition (GI) [8]: inactive |
| COc1ccccc1-c1cc(-c2ccc([N+](=O)[O-])cc2)[nH]n1 | 11.7 µM | – | 20.5 µM | – | inactive | inactive | – | – |
| COc1ccccc1-c1cc(-c2ccc(N)cc2)[nH]n1 | – | 21.1 µM | – | – | inactive | – | inactive | growth inhibition (GI) [8]: inactive |
| Oc1ccc(-c2cc(-c3ccc(C(F)(F)F)cc3)n[nH]2)cc1 | 9.2 µM | 19.6 µM | 20.1 µM | 9.8 µM | – | – | – | – |
| Oc1ccccc1-c1cc(-c2ccccc2-c2ccccc2)n[nH]1 | 5.8 µM | 10.6 µM | 4.6 µM | 7.5 µM | – | – | – | – |
| FC(F)(F)c1ccc(-c2cc(-c3ccccc3-c3ccccc3)n[nH]2)cc1 | 2.75 µM | – | – | 6.9 µM | – | inactive | inactive | inhibition [9]: Active; Activity [10]: Active; Activity [11]: Active; Activity [12]: 11.43%; Activity [13]: 23.51%; Activity [14]: Active; Activity [15]: 15.75% |
| COc1cccc(-c2cc(-c3ccc([N+](=O)[O-])cc3)[nH]n2)c1 | 19.1 µM | – | 11.2 µM | – | inactive | inactive | – | – |

Now from value to compound, other results behind:

| GI50 [1] | GI50 [2] | GI50 [3] | GI50 [4] | Compound | growth inhibition (GI) [5] | growth inhibition (GI) [6] | growth inhibition (GI) [7] | other results |
| --- | --- | --- | --- | --- | --- | --- | --- | --- |
| 17.5 µM | 26.9 µM | 13.2 µM | 19 µM | COc1ccc(-c2cc(-c3ccc4ccccc4c3)n[nH]2)cc1 | – | – | – | – |
| 9.9 µM | 27.2 µM | 10.4 µM | 11.3 µM | COc1ccc(-c2cc(-c3ccccc3)n[nH]2)cc1 | – | – | – | – |
| 17.9 µM | – | 8.2 µM | 8.4 µM | Nc1ccc(-c2cc(-c3ccccc3-c3ccccc3)n[nH]2)cc1 | – | inactive | – | – |
| 14 µM | – | – | – | COc1ccc(-c2cc(-c3ccc(F)cc3)n[nH]2)cc1 | inactive | inactive | inactive | – |
| 6.2 µM | 25.9 µM | 6.9 µM | 9.2 µM | Oc1ccc(-c2cc(-c3ccccc3-c3ccccc3)n[nH]2)cc1 | – | – | – | – |
| – | 25.4 µM | 26.7 µM | – | Nc1ccc(-c2cc(-c3ccccc3)n[nH]2)cc1 | inactive | – | – | growth inhibition (GI) [8]: inactive |
| – | 12.2 µM | 20.7 µM | 24.1 µM | O=[N+]([O-])c1ccc(-c2cc(-c3ccc(Cl)cc3)n[nH]2)cc1 | – | – | – | growth inhibition (GI) [8]: inactive |
| 3.4 µM | 12.2 µM | 2.7 µM | 1.2 µM | O=[N+]([O-])c1ccc(-c2cc(-c3ccccc3-c3ccccc3)n[nH]2)cc1 | – | – | – | – |
| 28.9 µM | 26.4 µM | 17.9 µM | – | COc1ccc(-c2cc(-c3ccc([N+](=O)[O-])cc3)[nH]n2)cc1OC | inactive | – | – | – |
| 12.8 µM | – | 11.6 µM | – | COc1ccc(-c2cc(-c3ccc(Cl)cc3)n[nH]2)cc1 | inactive | inactive | – | – |
| 20.7 µM | – | 27.1 µM | – | COc1ccc(-c2cc(-c3ccc(Br)cc3)n[nH]2)cc1 | inactive | inactive | – | – |
| 0.67 µM | 0.89 µM | 0.73 µM | 0.79 µM | COc1ccc(-c2cc(-c3ccccc3-c3ccccc3)n[nH]2)cc1 | – | – | – | inhibition [9]: Active; Activity [10]: Active; Activity [11]: Active; Activity [12]: 14.97%; Activity [13]: 32.05%; Activity [14]: Active; Activity [15]: 20.53% |
| 27.3 µM | 14.3 µM | 18.3 µM | – | COc1ccc(-c2cc(-c3ccc([N+](=O)[O-])cc3)[nH]n2)cc1 | inactive | – | – | – |
| – | 18.1 µM | – | 18.3 µM | O=[N+]([O-])c1ccc(-c2cc(-c3ccc(F)cc3)n[nH]2)cc1 | – | – | inactive | growth inhibition (GI) [8]: inactive |
